# Screening data as filed in PubChem.
# Hits are enriched below; roughly 4.6% of the tested compounds scored in any of these assays.
# TAAR1 antag = antagonists of human TAAR1; 360,000 compounds, 1.5% hits; Q96RJ0; AID 624466; CHO RD-HGA16 TAAR1, Fluo-8 calcium fluorescence, antagonist; inhibition, % at 3 µM;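 active means inhibition above a per-plate cutoff, the mean inhibition of test compounds on that plate plus 3 SD, cut at about 49% in these data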;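 further: 0% = DMSO plus EC80 beta-PEA response and 100% = DMSO alone without agonist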
#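 Test system: RD-HGA16 CHO cells with stable hTAAR1 and Gα16 / Probe or stimulus: EC80 β-phenethylamine stimulus / Times: seeding 17-24 h prior, 75-min 37 °C, 30-min RT dye loading / Detection: Fluo-8 calcium-sensitive fluorescence / Read-out basis: % inhibition scaled between DMSO and EC80 PEA controls / Repeats: singlicate, one well per test compound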
# OX1R antag-1 = OX1R (human) antagonism; 330,000 compounds, 1.8% hits; OX1R-expressing cells, FRET antagonist read-out; O43613; inhibition, % at 6.6 µM; AID 485270; in the data active means inhibition mostly above about 38%, no sharp cut-off; inactive means mostly below about 40%;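 further: 0% = agonist challenge alone and 100% = reference antagonist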
# Target sequence (O43613 whole entry, looked up): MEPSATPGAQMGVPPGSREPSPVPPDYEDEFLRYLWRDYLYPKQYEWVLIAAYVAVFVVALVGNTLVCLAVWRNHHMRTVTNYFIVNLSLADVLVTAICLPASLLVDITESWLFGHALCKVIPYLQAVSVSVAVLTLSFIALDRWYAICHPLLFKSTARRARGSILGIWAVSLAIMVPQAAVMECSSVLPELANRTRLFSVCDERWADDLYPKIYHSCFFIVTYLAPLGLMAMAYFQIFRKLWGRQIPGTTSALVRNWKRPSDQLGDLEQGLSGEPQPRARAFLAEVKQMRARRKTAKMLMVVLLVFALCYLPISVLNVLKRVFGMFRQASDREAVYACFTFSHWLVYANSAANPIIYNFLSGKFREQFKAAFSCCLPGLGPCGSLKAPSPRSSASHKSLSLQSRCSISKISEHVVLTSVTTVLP
# TAAR1 ag = agonists of human TAAR1; 360,000 compounds, 0.99% hits; activation, % at 3 µM; CHO RD-HGA16 TAAR1, Fluo-8 calcium fluorescence; vehicle wells 0%, saturating PEA agonist 100%; Q96RJ0;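 active means activation above the mean activation of all test compounds in the run plus 3 SD, cut at about 38% in these data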
#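 test system = CHO RD-HGA16 cells carrying human TAAR1 plus Gα16 | schedule = 17-24 h seeding, 75 min 37 °C dye, 30 min RT | compound dosing = 3 µM single concentration | control set = DMSO and PEA EC100 | replicates = n 1 | signal = Fluo-8 fluorescence, 5 s baseline then 140 s kinetic read | measure = percent activation vs PEA EC100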
# CHO parental Ca = counter-screen: ATP calcium response change in parental CHO cells | parental CHO-K1, ATP-induced calcium, Fluo-8 fluorescence | inhibition, % at 5.6 µM | 330,000 compounds, 0.63% hits | AID 463079;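 active means inhibition above that plate's mean sample inhibition plus 3 SD, cut at about 26% in these data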;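 further: 0% = ATP-challenged DMSO wells and 100% = DMSO wells without ATP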
#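 Test system: untransfected parental CHO cell line. Compound: one dose, 5.6 µM nominal. Detection: intracellular calcium via Fluo-8 no-wash fluorescent dye. Measure: % inhibition. Benchmarks: ATP-challenged DMSO wells low, unchallenged DMSO wells high.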
# OX1R antag-2 = antagonists of human orexin 1 receptor; O43613; inhibition, % at 5 µM; 330,000 compounds, 0.43% hits; AID 434989; CHO/OX1R cells, Fluo-8 calcium fluorescence, orexin A;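 active means inhibition above its plate's threshold, mean inhibition of all tested compounds on the plate plus 3 SD, cut at about 37% in these data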;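 further: 0% = orexin A challenge wells and 100% = SB-334867-A antagonist wells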
# GPR7 antagonist = blocks human GPR7 receptor signaling | P48145 | GPR7-expressing cells, fluorescence antagonist assay | inhibition, % at 4.4 µM | 290,000 compounds, 1.1% hits; in the data active means inhibition above about 16%, passing the limit was not always enough;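 further: cells stimulated with the agonist NPW; 0% = agonist with vehicle and 100% = vehicle without agonist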
# Target sequence (P48145 whole entry, looked up): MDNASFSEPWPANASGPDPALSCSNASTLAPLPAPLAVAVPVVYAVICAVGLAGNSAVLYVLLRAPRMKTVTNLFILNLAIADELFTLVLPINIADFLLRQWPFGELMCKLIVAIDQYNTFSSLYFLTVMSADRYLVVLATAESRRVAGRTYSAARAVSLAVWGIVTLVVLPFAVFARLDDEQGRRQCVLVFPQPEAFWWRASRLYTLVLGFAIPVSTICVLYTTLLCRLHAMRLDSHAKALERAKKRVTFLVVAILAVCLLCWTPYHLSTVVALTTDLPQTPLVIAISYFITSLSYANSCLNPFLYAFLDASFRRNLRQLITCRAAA
# The depositor's hits bear a star; . = not tested or not shown.
SMILES,TAAR1 antag,OX1R antag-1,TAAR1 ag,CHO parental Ca,OX1R antag-2,GPR7 antagonist
COCCNC(=O)c1cc(S(=O)(=O)N(C)C2CCCCC2)ccc1Cl,-14.5,.,0.8,.,.,.
Cc1ccc(S(=O)(=O)N2CCC(C(=O)OCC(=O)NC3(C#N)CCCCC3)CC2)cc1C,-23.9,26.4,1.7,-11.3,-10.8,.
CCCn1c(O)c(N=NC(=O)CNC(=O)c2cccnc2)c2ccccc21,-6.9,46.7,4.7,-20.3,-1.5,0.5
Cc1c(=O)n(OCc2ccccn2)c2ccccc2[n+]1[O-],-5.9,67.8,12.5,-3.4,-15.8,-14.3
CC(=O)N1CCOCC1c1cc(C(=O)Nc2ccccc2)no1 (stereo unspecified),1.9,.,2.5,.,.,.
CC(C)C[C@@H]1COc2cc(NCCO)ccc2S(=O)(=O)N1,-18.8,.,0.1,.,.,.
O=C(NCc1cccnc1)/C(=C\c1ccc(-c2ccc(Cl)c(Cl)c2)o1)S(=O)(=O)c1ccccc1,28.0,24.8,9.6,1.2,-12.8,30.7*
COc1cc(Br)cc2cc(C(=O)OC3CCN(C)CC3)c(=O)oc12,-1.1,49.3*,10.0,11.2,-15.2,-13.1
Cc1cccc(NC(=O)CC2c3ccccc3Oc3ccccc32)c1,-14.0,50.8*,0.5,-11.8,-11.1,2.7
Cc1ccc([C@@H]2C[C@H]3[C@@H](CN2S(=O)(=O)c2ccc(C)cc2)C(=O)C[C@@H](c2ccccc2F)N3S(=O)(=O)c2ccc(C)cc2)cc1,-17.5,.,1.8,.,.,.
O=C(NCc1cccc(C(F)(F)F)c1)c1cc(Cl)cc(Cl)c1,-5.7,41.7*,8.8,-22.1,-32.5,1.1
Cc1ccc2[nH]c3c(N4CCc5ccccc5C4)ncnc3c2c1,35.7,81.6*,12.9,64.3*,51.3*,13.2
O=C1C2C3c4ccccc4C(c4ccccc43)[C@@H]2C(=O)N1c1cccnc1 (stereo partly specified),49.5*,25.5,9.1,-18.4,-10.8,2.9
COCCNC(=O)c1cc(-c2ccccc2)sc1N,-0.2,.,3.7,.,.,.
CCOc1ccc(NC(=O)CSCc2cnn(-c3ccccc3)c2-n2cccc2)cc1,7.7,76.4*,0.3,-12.2,-37.4,0.5
c1ccc(OCCNc2ccn3nc(-c4ccc(OCCN5CCOCC5)cc4)cc3n2)cc1,61.4*,.,20.0,.,.,.
COC(=O)C[C@H]1CC[C@@H](NC(=O)C2CC2)[C@@H](CO)O1,11.2,.,0.3,.,.,.
COc1ccc(-c2oc3c(c2-c2cnc(OC)nc2)C(O)CC3)cc1 (stereo unspecified),-5.9,.,0.5,.,.,.
CC(=O)c1c(C)[nH]c(C(=O)COC(=O)CN2C(=O)C3CCCCC3C2=O)c1C (stereo unspecified),1.6,3.1,13.0,-5.6,-1.3,.
CCOC(=O)c1c(C)[nH]c(C(=O)COC(=O)[C@H](C)N2C(=O)C3CCCCC3C2=O)c1C (stereo partly specified),55.7*,.,20.3,.,.,.
CC(=O)c1c(O)cc2c3c1OC(C)(C)C1CCC(C)(CC31)O2 (stereo unspecified),52.3*,.,7.8,.,.,.
O=C(O)c1cc(O)c2c(c1)[C@H]([C@H]1c3cc(C(=O)O)cc(O)c3C(=O)c3c(O[C@@H]4O[C@H](CO)[C@@H](O)[C@H](O)[C@H]4O)cccc31)c1cccc(OC3O[C@H](CO)[C@@H](O)[C@H](O)[C@H]3O)c1C2=O (stereo partly specified),-21.4,43.3,0.4,2.4,13.7,.
Clc1ccc2[nH]cc(-c3nnnn3-c3ccc4ccccc4c3)c2c1,49.0*,53.5,7.6,56.7*,30.2,24.2
O=C(Nc1ccc2ccccc2c1)c1cnccn1,2.3,2.3,3.7,-13.4,13.7,-11.3
CSc1ccc(S(=O)(=O)NCC(=O)OCC(=O)N2CCCC2=O)cc1[N+](=O)[O-],7.0,55.5*,1.6,0.2,-4.3,.
SMILES,TAAR1 antag,OX1R antag-1,TAAR1 ag,CHO parental Ca,OX1R antag-2,GPR7 antagonist
O=C(NCc1ccc(Cl)nc1)c1ccc2nc([C@@H]3O[C@H](CO)[C@H](O)[C@H](O)[C@H]3O)[nH]c2c1,-3.1,.,5.5,.,.,.
CCOC(=O)c1c(NC(=O)CSc2nnc(-c3c[nH]c4ccccc34)n2CCOC)sc2c1CCCCC2,-25.0,44.6*,-1.0,-8.8,12.5,-17.4
Cc1csc(=O)n1CCC(=O)OCc1nnc(-c2ccc([N+](=O)[O-])cc2)o1,-6.5,49.9*,0.2,-12.2,-16.1,.
C/C(=N\Nc1ccc(S(N)(=O)=O)cc1[N+](=O)[O-])c1ccccc1O,-14.6,21.6,5.4,-13.3,-1.2,-7.4
Cn1ncc2c(NCCc3ccccc3)nc(Cl)nc21,43.1,.,37.8*,.,.,.
CN(C)CCN1CCN(C2CN(Cc3ccc([N+](=O)[O-])cc3)S(=O)(=O)C2)CC1 (stereo unspecified),4.3,.,2.2,.,.,.
COCCNC(=S)N1CCN(c2nc(-c3ccc(F)cc3)cs2)CC1,24.8,-0.8,4.7,-1.4,-10.3,5.8
Cn1ncc([N+](=O)[O-])c1C(=O)Nc1ccccc1C#N,-9.1,.,0.9,.,.,.
CCCN1CNC(=S)N(c2ccc(C(=O)OCC)cc2)C1,8.0,16.5,2.0,-14.1,-5.8,-5.5
O=C(COC(=O)c1ccccc1-c1ccccc1[N+](=O)[O-])c1ccccc1,56.0*,29.6,9.6,18.1,0.2,-5.6
Cc1c(C(=O)N2CCOCC2)sc2nc(-c3ccccc3)cn12,-3.0,15.9,9.9,-2.9,-13.2,-6.9
Cc1nnc(N/N=C/c2ccc(-c3ccccc3F)o2)n1N,12.8,56.7*,5.0,-6.8,-9.0,0.5
CC(=O)c1cccc(NC(=O)C2(C)Cc3c(-c4ccccc4)ccnc3O2)c1 (stereo unspecified),4.3,.,2.1,.,.,.
COc1ccccc1C1=CC(=O)C[C@H](c2ccc(Cl)cc2)C1,49.8*,-0.9,14.6,-19.9,-13.3,.
COc1cccc(-c2cc(C(=O)Nc3ccc(N(C)C(C)=O)cc3)c3cc(Br)ccc3n2)c1,60.1*,12.7,7.8,-11.6,-16.0,.
COc1ccccc1OCC(=O)N1CCN(C(=O)c2ccco2)CC1,-2.8,13.3,4.0,4.2,3.0,11.9
Cc1nc(N2CCN(c3ccccn3)CC2)c2c(C)c(C(=O)Nc3c(F)cc(F)cc3Br)sc2n1,57.1*,17.3,2.7,-11.1,-28.5,10.7
O=C(Nc1ccc(F)cc1)Nc1csc2ccccc12,31.7,28.6,3.3,12.2,18.1,8.2
CC(c1ccccc1)N1C(=O)c2ccc(C(=O)Nc3ccccc3C(=O)O)cc2C1=O (stereo unspecified),-29.8,69.8*,-0.1,-1.6,-12.8,-7.5
COc1ccc(N2CCN(S(=O)(=O)c3cc4c(cc3C)N(C(C)=O)CCO4)CC2)cc1,-2.8,0.7,1.6,-11.4,-15.2,-4.3
COc1cccc(NC(=O)C(=O)NCC(c2ccco2)N2CCc3ccccc3C2)c1 (stereo unspecified),-21.1,16.2,11.4,-15.8,-13.3,.
CC(=O)n1c2ccccc2c2c1c1ccccc1n2C,9.2,60.9*,2.1,-20.1,-0.5,-9.4
COc1ccc(OC2C(=O)N(Cc3ccc4c(c3)OCO4)C2c2cccs2)cc1 (stereo unspecified),55.9*,16.9,9.3,40.9*,57.9*,-8.4
